Data on four compounds can be found in ChEMBL document CHEMBL1122579, “Synthesis and biological activity of nucleosides and nucleotides related to the antitumor agent 2-beta-D-ribofuranosylthiazole-4-carboxamide” (J Med Chem, 1984).

Test [1] concerns Mus musculus. Put plainly: Mice were inoculated intraperitoneally with L1210 leukemia cells and the change in body weight of the mice with the compound was evaluated at a dose of 200 mg/kg. Format: functional. Conditions: route intraperitoneal. Put shortly: (§1)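 Mice received intraperitoneally implanted L1210 leukemia, with groups of six treated mice and 36 untreated controls. Compound was given intraperitoneally on days 1-5. Body weight change was the average weight on day 5 minus the average on day 1, in grams. Median life span and % ILS were recorded against the untreated controls.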

The test system of test [2] is Mus musculus. Put plainly: Mice were inoculated intraperitoneally with L1210 leukemia cells and the percentage ILS of the mice with the compound was evaluated at a dose of 400 mg/kg. Format: functional. The settings on record: L1210, ip, route intraperitoneal. The method, boiled down:
(§2)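 Mice implanted ip with L1210 leukemia, in groups of six, with 36 untreated controls. Drug given ip on days 1-5 at 50-800 mg/kg. Endpoint was median life span in days, with percent increase in life span (ILS) relative to untreated controls. Body weight change was taken as day 5 minus day 1 average weight.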

In test [3] the test system is Mus musculus. Put plainly: Mice were inoculated intraperitoneally with L1210 leukemia cells and the change in body weight of the mice with the compound was evaluated at a dose of 100 mg/kg. The class given is functional. The settings on record: route intraperitoneal. Put shortly: as §1
Test [4] concerns Mus musculus. Put plainly: Mice were inoculated intraperitoneally with L1210 leukemia cells and the change in body weight of the mice with the compound was evaluated at a dose of 50 mg/kg. Conditions: route intraperitoneal. Format: functional. The method, boiled down: as §1
For test [5], the system named is Mus musculus. Put plainly: Mice were inoculated intraperitoneally with L1210 leukemia cells and the median life span of the mice with the compound was evaluated at a dose of 400 mg/kg. The class given is functional. The settings on record: route intraperitoneal. The method, boiled down: as §2
In test [6] the test system is Mus musculus. Put plainly: Mice were inoculated intraperitoneally with L1210 leukemia cells and the percentage ILS of the mice with the compound was evaluated at a dose of 50 mg/kg. Format: functional. The settings on record: L1210, ip, route intraperitoneal. Put shortly: as §2
Test [7] has as its system Mus musculus. Put plainly: Mice were inoculated intraperitoneally with L1210 leukemia cells and the median life span of the mice with the compound was evaluated at a dose of 50 mg/kg. The class given is functional. Conditions: route intraperitoneal. The method, boiled down: as §2
The test system of test [8] is Mus musculus. Put plainly: Mice were inoculated intraperitoneally with L1210 leukemia cells and the median life span of the mice with the compound was evaluated at a dose of 200 mg/kg. Conditions: route intraperitoneal. Format: functional. Put shortly: as §2
The subject of test [9] is Mus musculus. Put plainly: Mice were inoculated intraperitoneally with L1210 leukemia cells and the percentage ILS of the mice with the compound was evaluated at a dose of 100 mg/kg. The class given is functional. Conditions: L1210, ip, route intraperitoneal. The method, boiled down:
as §2

The test system of test [10] is Mus musculus. Put plainly: Mice were inoculated intraperitoneally with L1210 leukemia cells and the median life span of the mice with the compound was evaluated at a dose of 100 mg/kg. Conditions: route intraperitoneal. The class given is functional. Put shortly: as §2
The subject of test [11] is Mus musculus. Put plainly: Mice were inoculated intraperitoneally with L1210 leukemia cells and the percentage ILS of the mice with the compound was evaluated at a dose of 200 mg/kg. The class given is functional. The settings on record: L1210, ip, route intraperitoneal. The method, boiled down:
as §2

Test [12] has as its system Mus musculus. Put plainly: Mice were inoculated intraperitoneally with L1210 leukemia cells and the change in body weight of the mice with the compound was evaluated at a dose of 400 mg/kg. Conditions: route intraperitoneal. Format: functional. The method, boiled down: as §1
For test [13], the target named is purine nucleoside phosphorylase (human) (UniProt P00491). Put plainly: Compound was evaluated for the concentration which […] inosine phosphorolysis by human lymphoblast purine nucleoside phosphorylase and expressed as IC50.
A further test relates to T-cells (human). Put plainly: Compound was evaluated for the cytotoxicity to T cells in the presence of 2'-deoxyguanosine and expressed as ED50.
The species named for test [14] is Mus musculus. Put plainly: Compound was evaluated for the cytotoxicity to L1210 leukemia cells in culture at ~1.6-fold higher concentrations and expressed as ID50. The class given is functional. Conditions: read-out: ID50 (the source's name).
Test [15] has as its system Mus musculus. Put plainly: Mice were inoculated intraperitoneally with L1210 leukemia cells and the percentage ILS of the mice with the compound was evaluated at a dose of 800 mg/kg. The class given is functional. The settings on record: L1210, ip, route intraperitoneal. Put shortly: as §2
Test [16] relates to Mus musculus. Put plainly: Mice were inoculated intraperitoneally with L1210 leukemia cells and the median life span of the mice with the compound was evaluated at a dose of 800 mg/kg. Format: functional. The settings on record: route intraperitoneal. The method, boiled down:
as §2

Test [17] concerns Mus musculus. Put plainly: Mice were inoculated intraperitoneally with L1210 leukemia cells and the change in body weight of the mice with the compound was evaluated at a dose of 800 mg/kg. The settings on record: route intraperitoneal. Format: functional. Put shortly: as §1
Test [18] concerns Mus musculus. Put plainly: Mice were inoculated intraperitoneally with L1210 leukemia cells and the percentage ILS of the mice with the compound was evaluated at a dose of 25 mg/kg. Format: functional. The settings on record: L1210, ip, route intraperitoneal.
For test [19], the system named is Mus musculus. Put plainly: Mice were inoculated intraperitoneally with L1210 leukemia cells and the median life span of the mice with the compound was evaluated at a dose of 25 mg/kg. The class given is functional. The settings on record: route intraperitoneal.
Test [20] concerns Mus musculus. Put plainly: Mice were inoculated intraperitoneally with L1210 leukemia cells and the change in body weight of the mice with the compound was evaluated at a dose of 25 mg/kg. Format: functional. The settings on record: route intraperitoneal.

The ILS is how much longer treated animals lived than controls. Higher therefore signals much gain in survival. For the compound `NC(=O)c1csc([C@@H]2O[C@@H]3COP(=O)(O)O[C@H]3[C@H]2O)n1`, the Body weight change with Mus musculus [1] is on record as -1.9 g; in the test with Mus musculus [3] it was -0.6 g; with Mus musculus [4] it was -1.1 g; in the test with Mus musculus [12], -3.1 g. Also, the ILS at 400 mg/kg in the test with Mus musculus [2] was 55%. Further, the Median life span with Mus musculus [5] came to 18 days; with Mus musculus [7], 13.3 days; in the test with Mus musculus [8], 17.7 days; in the test with Mus musculus [10] it was 14.3 days. In the test with Mus musculus [6], this compound showed an ILS at 50 mg/kg of 14%. In the test with Mus musculus [9], this compound registered an ILS at 100 mg/kg of 23%. Further, the ILS at 200 mg/kg with Mus musculus [11] amounted to 52%.
The term EC50 denotes the concentration giving half of the maximal effect. On to `N=C(N)c1csc([C@@H]2O[C@H](CO)[C@@H](O)[C@H]2O)n1`, for which the IC50 in [13] came to 300 µM. In the test with T-cells (human), the EC50 turned out to be 77 µM.
As to `NC(=O)c1csc([C@@H]2O[C@H](COP(=O)(O)O)[C@@H](O)[C@H]2O)n1`, the Body weight change in the test with Mus musculus [1] was -1.4 g; in the test with Mus musculus [3] it was -1 g; in the test with Mus musculus [4] it was -0.6 g; in the test with Mus musculus [17], -3.6 g; in the test on Mus musculus [12], -2 g. In the test on Mus musculus [2], the ILS at 400 mg/kg amounted to 83%. In addition, the Median life span with Mus musculus [5] stood at 15.2 days; with Mus musculus [7] it was 11.3 days; with Mus musculus [8], 21.5 days; in the test with Mus musculus [16], 16.3 days; in the test on Mus musculus [10] it was 15.5 days. This compound registered an ILS at 50 mg/kg in the test with Mus musculus [6] of 36%. Besides, in the test filed under Mus musculus [14], the IC50 came to 3.2 µM. For the same compound, the ILS at 800 mg/kg in the test with Mus musculus [15] is 96%. For the same compound, the ILS at 100 mg/kg with Mus musculus [9] was determined as 86%. Moreover, in the test on Mus musculus [11], the ILS at 200 mg/kg amounted to 159%.
Consider `NC(=O)c1csc([C@@H]2O[C@H](CO)[C@@H](O)[C@H]2O)n1` [TIAZOFURIN], for which the Body weight change in the test on Mus musculus [1] was -2.9 g; with Mus musculus [3] it was -2.5 g; in the test on Mus musculus [4], -2.1 g; in the test with Mus musculus [20], -2.6 g; with Mus musculus [17], -4.4 g; in the test with Mus musculus [12], -3.9 g. In the test on Mus musculus [18], this compound came in with an ILS at 25 mg/kg of 58%. In the test on Mus musculus [2], the ILS at 400 mg/kg was found to be 100%. The Median life span in the test on Mus musculus [5] was 16.2 days; in the test with Mus musculus [19], 12.8 days; in the test with Mus musculus [7], 13.5 days; in the test on Mus musculus [8], 16.5 days; in the test on Mus musculus [16] it was 15 days; with Mus musculus [10] it was 14.8 days. The compound also yielded an ILS at 50 mg/kg with Mus musculus [6] of 66%. Moreover, the IC50 in the test filed under Mus musculus [14] came out at 1.9 µM. The compound further came in with an ILS at 800 mg/kg in the test with Mus musculus [15] of 85%. This compound also returned an ILS at 100 mg/kg in the test on Mus musculus [9] of 82%. Also, the ILS at 200 mg/kg in the test with Mus musculus [11] was found to be 103%.
